# In the library only some 3% were active in any assay of this set; here they are far more common.
# PfGluPho inh: PfG6PD enzyme inhibitors, primary screen, biochemical, fluorescence intensity, uHTS. PfGluPho enzyme, NADPH resazurin-diaphorase fluorescence. AID 504690, 2011. inhibition, % at 20 µM. glucose-6-phosphate dehydrogenase-6-phosphogluconolactonase (Plasmodium falciparum 3D7). 0.78% of 350,000 active;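 active = inhibition reaching at least a set limit at 20 µM in the primary screen, cut at about 59% in these data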;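 note: 0% = DMSO wells with substrate and 100% = DMSO wells lacking glucose-6-phosphate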
# MC4R antag cAMP: MC4R antagonists of cAMP signaling, primary screen, cell-based, TR-FRET, antagonist arm of biased-ligand search | MC4R-expressing cells, MTII-stimulated cAMP, LANCE TR-FRET | inhibition, % at 6.5 µM | 0.48% of 360,000 active | AID 540295, 2011;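 active = inhibition above its plate's cutoff, the mean of tested wells on that plate plus 3 SD, cut at about 29% in these data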;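 note: 0% = Melanotan II alone and 100% = Melanotan II plus saturating MCL0020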
#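 Material: U2OS-MC4R stable cell line | Reagent: Melanotan II challenge after compound preincubation | Doses: One concentration, 6.5 µM nominal | Incubation: 30-min compound preincubation, 1-h Melanotan II challenge, 1-h detection, room temperature | Signal: TR-FRET cAMP assay | Replicates: One well per compound, no replicates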
# B2AR ag: beta2AR agonists driving receptor internalization, primary screen, cell-based, FAP fluorogen, flow cytometry | Beta-2 adrenergic receptor (Homo sapiens), P07550 | Am2.2-beta2AR cells | response, % (test concentration not listed) | 0.43% of 340,000 active | AID 504454, 2011;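 active = response above a set limit, near 3 SD of response in nonfluorescent compounds, cut at about 42% in these data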
# MC4R ag barr: MC4R agonists recruiting beta-arrestin, primary screen, cell-based, luminescence, agonist arm of biased-ligand search. 0.98% of 360,000 active. Melanocortin receptor 4 (Homo sapiens), P32245. U2OS MC4R beta-arrestin complementation; percent of melanotan II response, DMSO zero. activation, % at 8.9 µM;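 active = activation above a per-plate cutoff, the mean activation of sample wells on that plate plus 3 SD, cut at about 8% in these data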
# ABHD5 PLIN5 PPI: ABHD5-PLIN5 interaction inhibitors, primary screen, cell lysate, split luciferase complementation, luminescence. inhibition, % at 4 µM. 0.78% of 360,000 active. Split G. princeps luciferase complementation, 4 h. AID 602281, 2012. Perilipin-5 (Homo sapiens) + 1-acylglycerol-3-phosphate O-acyltransferase ABHD5 (Homo …;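 active = inhibition above the mean inhibition across every tested compound plus 3 SD, cut at about 22% in these data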;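 note: 0% = DMSO only wells and the 100% control is not disclosed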
# Target sequence (Q00G26 whole entry, looked up): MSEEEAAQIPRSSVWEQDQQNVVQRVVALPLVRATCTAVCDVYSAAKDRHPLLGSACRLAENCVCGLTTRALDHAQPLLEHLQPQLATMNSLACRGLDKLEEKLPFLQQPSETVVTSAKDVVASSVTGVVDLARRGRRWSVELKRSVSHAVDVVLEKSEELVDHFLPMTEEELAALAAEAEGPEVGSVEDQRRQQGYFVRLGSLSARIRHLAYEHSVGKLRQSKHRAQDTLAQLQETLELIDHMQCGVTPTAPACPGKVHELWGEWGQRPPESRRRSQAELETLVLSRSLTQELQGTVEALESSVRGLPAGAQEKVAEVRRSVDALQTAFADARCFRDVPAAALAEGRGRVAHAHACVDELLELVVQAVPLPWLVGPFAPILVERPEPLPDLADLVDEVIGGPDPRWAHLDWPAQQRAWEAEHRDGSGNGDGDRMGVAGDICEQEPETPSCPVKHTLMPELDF
# Target sequence (Q8WTS1 whole entry, looked up): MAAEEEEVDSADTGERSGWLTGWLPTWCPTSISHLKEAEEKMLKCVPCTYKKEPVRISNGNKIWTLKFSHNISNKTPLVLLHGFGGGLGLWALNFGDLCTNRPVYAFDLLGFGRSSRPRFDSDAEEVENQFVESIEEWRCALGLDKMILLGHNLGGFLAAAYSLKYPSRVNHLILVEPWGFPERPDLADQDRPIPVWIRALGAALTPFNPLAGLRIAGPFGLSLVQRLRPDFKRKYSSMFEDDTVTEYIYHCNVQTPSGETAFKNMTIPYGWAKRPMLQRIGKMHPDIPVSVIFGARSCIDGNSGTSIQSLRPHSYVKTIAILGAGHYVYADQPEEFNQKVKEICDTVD
# Starred values were filed as active, the others as inactive; nt = not tested or not shown.
SMILES,PfGluPho inh,MC4R antag cAMP,B2AR ag,MC4R ag barr,ABHD5 PLIN5 PPI
COc1ccc(CCC(C)NCCc2ccccc2)cc1 (stereo not given),6,-1,-4,-1,-3
CNCC(O)c1ccc(O)cc1 (stereo not given),9,12,nt,0,5
CN(C)C(CNC(=O)Cc1c(Cl)cccc1Cl)c1ccccc1 (stereo not given),-9,2,4,3,12
FC(F)(F)c1ccc2c(c1)N(CCCN1CCN(CCCl)CC1)c1ccccc1S2,15,10,68*,3,21
CCOC(=O)[C@]12Cc3cc(OC)ccc3[C@H]1N(C)C(=O)c1ccccc12,nt,nt,nt,nt,0
Cc1ccc(N2C(=O)NC(=O)/C(=C/C=C/c3ccco3)C2=O)cc1,29,-1,83*,0,17
N#CSCC(=O)N1c2ccccc2CCc2ccccc21,8,-19,52*,0,2
COc1c(/C=C2/C(=O)NC(=O)N(C)C2=O)c(CCN(C)C(=O)c2ccccc2)cc2c1OCO2,2,13,17,0,20
CC12CCC3C(CCC4(O)CC(O)CCC34C=O)C1(O)CCC2C1=CC(=O)OC1 (stereo not given),7,8,-3,21*,3
CCOP1(=S)Oc2cc3c(cc2C(C(=O)OC)(C(F)(F)F)O1)OCO3 (stereo not given),64*,-3,3,-2,-18
COC1CCC(OC2CC(C3(C)CCC4(CC(O)C(C)C(C(C)/C=C(\C)C(=O)C(C)CC(C)C(=O)O)O4)O3)OC3(OC(C4OC(O)(CO)C(C)CC4C)CC3C)C2C)OC1C (stereo not given),5,8,41,19*,0
CCOc1cccc(N2C(=O)CC(=O)NC2=O)c1,-4,9,9,-1,17
O=P(C(c1ccc2c(c1)OCO2)N1CCOCC1)(N1CCOCC1)N1CCOCC1 (stereo not given),-14,12,12,-2,-2
CC12CCC3C(CCC4(O)CC(O)CCC34C=NO)C1(O)CCC2C1=COC(=O)C1 (stereo not given),4,2,3,26*,-4
Cc1nc2ccccc2c(=O)n1-c1nccs1,nt,nt,nt,nt,3
COc1ccc(C2=NCC(=O)N(CC(=O)NCc3ccco3)c3sc4c(c32)CCCC4)cc1,12,-11,-3,2,38*
Nc1c(C(=O)NCCN2CCOCC2)c2nc3ccccc3nc2n1Cc1ccco1,25,0,-11,-1,21
O=C1NC(=O)N(c2ccccc2)C(=O)/C1=C\C=C\c1ccccc1,53,14,35,1,21
COC1=CC(=O)[C@]2(C=C1OC)OC[C@@H]1Oc3c(ccc4c3C=CC(C)(C)O4)C(=O)[C@@H]12,12,nt,nt,nt,nt
CC(=O)N1Cc2cnnn2-c2ccccc2C1C#N (stereo not given),17,-2,-9,-2,-9
CCCCOC(=O)COc1cc(C)cc2oc(=O)c3c(c12)CCC3,-3,4,0,-2,5
CCN(CC)C(=O)c1ccc2c(c1)C1C(Cl)C(Sc3ccccc3[N+](=O)[O-])CC1C(C(=O)O)N2 (stereo not given),35,-2,0,-4,23*
O=C(COc1ccc2ccccc2c1)N1CCN(CC2CC3C=CC2C3)CC1 (stereo not given),16,-2,9,-2,-3
COc1cc2c3cc1Oc1c(OC)c(OC)cc4c1[C@H](Cc1ccc(cc1)Oc1cc(ccc1O)C[C@H]3N(C)CC2)N(C)CC4,34,0,26,-1,13

# Assay outcomes from PubChem BioAssay.
